# Legend:
# RAW264.7 [1] = experiment: Antiinflammatory activity in mouse RAW264.7 cells assessed as inhibition of LPS-induced NO production pretreated for 2 hrs followed by LPS stimulation measured after 24 hrs by Griess assay; format: functional, cell-based
# Summary of the method: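 RAW264.7 murine macrophages (DMEM, 10% serum, 37 °C, 5% CO2) seeded at 5 × 10^4 cells/well and cultured 18 h. Compounds tested at 1–100 μM (DMSO 0.1% v/v), with LPS (E. coli 0127:B8) at 100 ng mL−1. Supernatant nitrite read with Griess reagent (10 min, room temperature, OD540).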
# RAW264.7 [2] = experiment: Antiinflammatory activity in LPS-induced mouse RAW264.7 cells assessed as IL-6 levels at 2.5 uM pretreated for 2 hrs followed by LPS stimulation and measured after 24 hrs by ELISA (reference value: 1966.6 +/- 102.3 pg/ml); format: functional
# Summary of the method: (§1)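 RAW264.7 murine macrophages (DMEM, 10% serum, 37 °C, 5% CO2) seeded at 5 × 10^5 cells per well, pretreated 2 h with compound at 10, 5, 2.5 or 1.25 μM (DMSO 0.1% v/v), then LPS (E. coli 0127:B8) 100 ng mL−1 added. Supernatant TNF-α or IL-6 read by mouse ELISA kit after 6, 12 and 24 h. Mean ± SD, n = 3, three independent experiments.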
# RAW264.7 [3] = experiment: Antiinflammatory activity in LPS-induced mouse RAW264.7 cells assessed as TNFalpha levels at 1.25 uM pretreated for 2 hrs followed by LPS stimulation and measured after 24 hrs by ELISA (reference value: 9653.7 +/- 377.3 pg/ml); format: functional; summary of the method: as §1
# RAW264.7 [4] = experiment: Antiinflammatory activity in LPS-induced mouse RAW264.7 cells assessed as TNFalpha levels at 10 uM pretreated for 2 hrs followed by LPS stimulation and measured after 24 hrs by ELISA (reference value: 9653.7 +/- 377.3 pg/ml); format: functional; summary of the method: as §1
# RAW264.7 [5] = experiment: Antiinflammatory activity in LPS-induced mouse RAW264.7 cells assessed as IL-6 levels at 10 uM pretreated for 2 hrs followed by LPS stimulation and measured after 12 hrs by ELISA (reference value: 1394 +/- 62.6 pg/ml); format: functional; summary of the method: as §1
# RAW264.7 [6] = experiment: Antiinflammatory activity in LPS-induced mouse RAW264.7 cells assessed as TNFalpha levels at 1.25 uM pretreated for 2 hrs followed by LPS stimulation and measured after 6 hrs by ELISA (reference value: 4377.1 +/- 318.6 pg/ml); format: functional; summary of the method: as §1
# RAW264.7 [7] = experiment: Antiinflammatory activity in LPS-induced mouse RAW264.7 cells assessed as IL-6 levels at 10 uM pretreated for 2 hrs followed by LPS stimulation and measured after 6 hrs by ELISA (reference value: 472.3 +/- 25.8 pg/ml); format: functional; summary of the method: as §1
# RAW264.7 [8] = experiment: Antiinflammatory activity in LPS-induced mouse RAW264.7 cells assessed as IL-6 levels at 5 uM pretreated for 2 hrs followed by LPS stimulation and measured after 6 hrs by ELISA (reference value: 472.3 +/- 25.8 pg/ml); format: functional; summary of the method: as §1
# RAW264.7 [9] = experiment: Antiinflammatory activity in LPS-induced mouse RAW264.7 cells assessed as TNFalpha levels at 5 uM pretreated for 2 hrs followed by LPS stimulation and measured after 6 hrs by ELISA (reference value: 4377.1 +/- 318.6 pg/ml); format: functional; summary of the method: as §1
# RAW264.7 [10] = experiment: Antiinflammatory activity in LPS-induced mouse RAW264.7 cells assessed as TNFalpha levels at 2.5 uM pretreated for 2 hrs followed by LPS stimulation and measured after 24 hrs by ELISA (reference value: 9653.7 +/- 377.3 pg/ml); format: functional; summary of the method: as §1
# RAW264.7 [11] = experiment: Antiinflammatory activity in LPS-induced mouse RAW264.7 cells assessed as IL-6 levels at 2.5 uM pretreated for 2 hrs followed by LPS stimulation and measured after 6 hrs by ELISA (reference value: 472.3 +/- 25.8 pg/ml); format: functional; summary of the method: as §1
# RAW264.7 [12] = experiment: Antiinflammatory activity in LPS-induced mouse RAW264.7 cells assessed as IL-6 levels at 5 uM pretreated for 2 hrs followed by LPS stimulation and measured after 12 hrs by ELISA (reference value: 1394 +/- 62.6 pg/ml); format: functional; summary of the method: as §1
# RAW264.7 [13] = experiment: Antiinflammatory activity in LPS-induced mouse RAW264.7 cells assessed as TNFalpha levels at 10 uM pretreated for 2 hrs followed by LPS stimulation and measured after 12 hrs by ELISA (reference value: 5313.7 +/- 420.9 pg/ml); format: functional; summary of the method: as §1
# RAW264.7 [14] = experiment: Antiinflammatory activity in LPS-induced mouse RAW264.7 cells assessed as IL-6 levels at 1.25 uM pretreated for 2 hrs followed by LPS stimulation and measured after 6 hrs by ELISA (reference value: 472.3 +/- 25.8 pg/ml); format: functional; summary of the method: as §1
# [15] = Cytotoxicity against mouse RAW264.7 cells assessed as cell viability at 10 uM after 48 hrs by MTT assay (reference value: 100%); format: cell-based; details: read-out: Activity
# Summary of the method: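 RAW264.7 cells seeded at 4 × 10^3 per well, cultured overnight, exposed to compound (DMSO 0.1% v/v) for 48 h. MTT 0.5 mg mL−1 added for 4 h at 37 °C, formazan dissolved in DMSO, OD570 read. Viability relative to medium-only cells set as 100%. Mean ± SD (n = 5), three independent experiments.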
# RAW264.7 [16] = experiment: Antiinflammatory activity in LPS-induced mouse RAW264.7 cells assessed as IL-6 levels at 1.25 uM pretreated for 2 hrs followed by LPS stimulation and measured after 12 hrs by ELISA (reference value: 1394 +/- 62.6 pg/ml); format: functional; summary of the method: as §1
# RAW264.7 [17] = experiment: Antiinflammatory activity in LPS-induced mouse RAW264.7 cells assessed as TNFalpha levels at 5 uM pretreated for 2 hrs followed by LPS stimulation and measured after 12 hrs by ELISA (reference value: 5313.7 +/- 420.9 pg/ml); format: functional; summary of the method: as §1
# RAW264.7 [18] = experiment: Antiinflammatory activity in LPS-induced mouse RAW264.7 cells assessed as TNFalpha levels at 10 uM pretreated for 2 hrs followed by LPS stimulation and measured after 6 hrs by ELISA (reference value: 4377.1 +/- 318.6 pg/ml); format: functional; summary of the method: as §1
# RAW264.7 [19] = experiment: Antiinflammatory activity in LPS-induced mouse RAW264.7 cells assessed as TNFalpha levels at 5 uM pretreated for 2 hrs followed by LPS stimulation and measured after 24 hrs by ELISA (reference value: 9653.7 +/- 377.3 pg/ml); format: functional; summary of the method: as §1
# RAW264.7 [20] = experiment: Antiinflammatory activity in LPS-induced mouse RAW264.7 cells assessed as TNFalpha levels at 2.5 uM pretreated for 2 hrs followed by LPS stimulation and measured after 6 hrs by ELISA (reference value: 4377.1 +/- 318.6 pg/ml); format: functional; summary of the method: as §1
# RAW264.7 [21] = experiment: Antiinflammatory activity in LPS-induced mouse RAW264.7 cells assessed as IL-6 levels at 5 uM pretreated for 2 hrs followed by LPS stimulation and measured after 24 hrs by ELISA (reference value: 1966.6 +/- 102.3 pg/ml); format: functional; summary of the method: as §1
# RAW264.7 [22] = experiment: Antiinflammatory activity in LPS-induced mouse RAW264.7 cells assessed as IL-6 levels at 10 uM pretreated for 2 hrs followed by LPS stimulation and measured after 24 hrs by ELISA (reference value: 1966.6 +/- 102.3 pg/ml); format: functional; summary of the method: as §1
# RAW264.7 [23] = experiment: Antiinflammatory activity in LPS-induced mouse RAW264.7 cells assessed as IL-6 levels at 1.25 uM pretreated for 2 hrs followed by LPS stimulation and measured after 24 hrs by ELISA (reference value: 1966.6 +/- 102.3 pg/ml); format: functional; summary of the method: as §1
# RAW264.7 [24] = experiment: Antiinflammatory activity in LPS-induced mouse RAW264.7 cells assessed as IL-6 levels at 2.5 uM pretreated for 2 hrs followed by LPS stimulation and measured after 12 hrs by ELISA (reference value: 1394 +/- 62.6 pg/ml); format: functional; summary of the method: as §1
structure (smiles),measurement,setting,value
CC1C[C@H](O/C=C2/C(=O)OC3c4ccccc4CC23)OC1=O (some centres undefined),IC50,RAW264.7 [1],42.1 µM
C[C@@H]1C[C@H]2[C@@H]3CCC4=CC(=O)C=C[C@]4(C)[C@@]3(F)[C@@H](O)C[C@]2(C)[C@@]1(O)C(=O)CO [DEXAMETHASONE],Activity,RAW264.7 [2],1594.9 pg/mL
same,Activity,RAW264.7 [3],8748.1 pg/mL
same,Activity,RAW264.7 [4],6458.3 pg/mL
same,Activity,RAW264.7 [5],791 pg/mL
same,Activity,RAW264.7 [6],4056.3 pg/mL
same,Activity,RAW264.7 [7],269.5 pg/mL
same,Activity,RAW264.7 [8],332.8 pg/mL
same,Activity,RAW264.7 [9],3219.4 pg/mL
same,IC50,RAW264.7 [1],2.66 µM
same,Activity,RAW264.7 [10],8187.9 pg/mL
same,Activity,RAW264.7 [11],393.4 pg/mL
same,Activity,RAW264.7 [12],927.7 pg/mL
same,Activity,RAW264.7 [13],3393.5 pg/mL
same,Activity,RAW264.7 [14],422.7 pg/mL
same,"viability at 48 h, 10 µM",[15],100%
same,Activity,RAW264.7 [16],1240.5 pg/mL
same,Activity,RAW264.7 [17],4063.6 pg/mL
same,Activity,RAW264.7 [18],2655 pg/mL
same,Activity,RAW264.7 [19],7533.7 pg/mL
same,Activity,RAW264.7 [20],3671.8 pg/mL
same,Activity,RAW264.7 [21],1336.5 pg/mL
same,Activity,RAW264.7 [22],924.1 pg/mL
same,Activity,RAW264.7 [23],1770.4 pg/mL
same,Activity,RAW264.7 [24],1120.3 pg/mL
CC1C[C@H](O/C=C2/C(=O)O[C@@H]3c4ccccc4C[C@H]23)OC1=O (some centres undefined),IC50,RAW264.7 [1],32.3 µM
CC1C[C@@H](O/C=C2/C(=O)O[C@@H]3c4ccccc4C[C@H]23)OC1=O (some centres undefined),IC50,RAW264.7 [1],64.6 µM
CC1=C[C@@H](O/C=C2/C(=O)O[C@@H]3c4ccccc4C[C@H]23)OC1=O,IC50,RAW264.7 [1],6.62 µM
CC1=C[C@@H](O/C=C2/C(=O)OC3c4ccccc4CC23)OC1=O (some centres undefined),IC50,RAW264.7 [1],4.32 µM
CC1C[C@@H](O/C=C2/C(=O)O[C@H]3c4ccccc4C[C@@H]23)OC1=O (some centres undefined),IC50,RAW264.7 [1],35.4 µM
CC1=C[C@H](O/C=C2/C(=O)OC3c4ccccc4CC23)OC1=O (some centres undefined),IC50,RAW264.7 [1],4.06 µM
CC1=C[C@H](O/C=C2/C(=O)O[C@H]3c4ccccc4C[C@@H]23)OC1=O,IC50,RAW264.7 [1],6.34 µM
CC1C[C@@H](O/C=C2/C(=O)OC3c4ccccc4CC23)OC1=O (some centres undefined),IC50,RAW264.7 [1],44.5 µM
CC1C[C@H](O/C=C2/C(=O)O[C@H]3c4ccccc4C[C@@H]23)OC1=O (some centres undefined),IC50,RAW264.7 [1],60.5 µM

# From ChEMBL document CHEMBL4257465, “Strigolactones: a plant phytohormone as novel anti-inflammatory agents” (Medchemcomm, 2018)
